Calls of active or inactive are those of the source. No cut-off for these calls is given here.
Legend:
[1] = target: Voltage-gated inwardly rectifying potassium channel KCNH2 (Homo sapiens, UniProt Q12809); assay: Inhibition of human ERG expressd in CHO-hERG cells after 2.5 hrs by Rb+ efflux assay; assay type: cell-based
Rattus norvegicus [2] = assay: In vivo inhibition of PDE10A in Wistar rat assessed as increase in cAMP accumulation in lungs at 2.5 mg/kg, ip administered daily for 3 weeks by ELISA; assay type: functional, organism-based
How it was run: (§1)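 Lung tissue was taken from MCT (60 mg/kg) Wistar rats after 3 weeks of daily treatment: 2.5 mg/kg i.p. or 10 mg/kg p.o., given in 5% DMSO/10% Solutol/85% water. cAMP and cGMP were measured by commercial ELISA kits following the manufacturer's protocols. n = 6-9 animals per group, means ± SD.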

[3] = target: Mitogen-activated protein kinase kinase kinase 20 (Homo sapiens, UniProt Q9NYL2); assay: Inhibition of ZAK (unknown origin)
Cholinesterase = Cholinesterase (Equus caballus, UniProt P81908); assay: Inhibition of equine serum BuChE using BTC as substrate after 15 mins by Ellman's method
Acetylcholinesterase = Acetylcholinesterase (Electrophorus electricus, UniProt O42275); assay: Inhibition of electric eel AChE using ATC as substrate after 15 mins by Ellman's method
[4] = Volume of distribution at steady state in Sprague-Dawley rat at 2.5 mg/kg, iv after 24 hrs by LC-MS/MS analysis; assay type: ADME, organism-based; conditions: in vivo, read-out: Vdss
How it was run: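 Sprague-Dawley rats given the formulated compound intravenously at a final 2.5 mg/kg. Blood sampled at several time points over 24 h and analysed for drug concentration by LC-MS/MS.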

[5] = target: Cone cGMP-specific 3',5'-cyclic phosphodiesterase subunit alpha' (Homo sapiens, UniProt P51160); assay: Inhibition of PDE6C (1 to 858 residues) (unknown origin)
Homo sapiens [6] = organism: Homo sapiens; assay: Selectivity ratio of IC50 for inhibition of PDE5A1 catalytic domain (535 to 860 residues) (unknown origin) expressed in Escherichia coli BL21 cells to IC50 for inhibition of human PDE10A2 catalytic domain 446 to 789 residues expressed in Escherichia coli BL21 cells
[7] = target: Bromodomain-containing protein 4 (Homo sapiens, UniProt O60885); assay: Inhibition of BRD4 (unknown origin)
[8] = target: Fibroblast growth factor receptor 4 (Homo sapiens, UniProt P22455); assay: Inhibition of FGFR4 (unknown origin)
Homo sapiens [9] = organism: Homo sapiens; assay: Selectivity ratio of IC50 for inhibition of PDE8A1 catalytic domain (480 to 820 residues) (unknown origin) expressed in Escherichia coli BL21 cells to IC50 for inhibition of human PDE10A2 catalytic domain 446 to 789 residues expressed in Escherichia coli BL21 cells
Estrogen receptor = Estrogen receptor (Homo sapiens, UniProt P03372); assay: Inhibition of human Gal4-fused ER alpha expressed in 293FT cells after 24 hrs by luciferase reporter gene assay; assay type: cell-based
Homo sapiens [10] = organism: Homo sapiens; assay: Selectivity ratio of IC50 for inhibition of human PDE4D2 catalytic domain (86 to 413 residues) expressed in Escherichia coli BL21 cells to IC50 for inhibition of human PDE10A2 catalytic domain 446 to 789 residues expressed in Escherichia coli BL21 cells
Homo sapiens [11] = organism: Homo sapiens; assay: Selectivity ratio of IC50 for inhibition of PDE2A catalytic domain (580 to 919 residues) (unknown origin) expressed in Escherichia coli BL21 cells to IC50 for inhibition of human PDE10A2 catalytic domain 446 to 789 residues expressed in Escherichia coli BL21 cells
Aurora kinase B = Aurora kinase B (Homo sapiens, UniProt Q96GD4); assay: Inhibition of Aurora B (unknown origin)
Homo sapiens [12] = organism: Homo sapiens; assay: Selectivity ratio of IC50 for inhibition of PDE9A2 catalytic domain (181 to 506 residues) (unknown origin) expressed in Escherichia coli BL21 cells to IC50 for inhibition of human PDE10A2 catalytic domain 446 to 789 residues expressed in Escherichia coli BL21 cells
[13] = target: Receptor-type tyrosine-protein kinase FLT3 (Homo sapiens, UniProt P36888); assay: Inhibition of FLT3 (unknown origin)
[14] = target: Epidermal growth factor receptor (Homo sapiens, UniProt P00533); assay: Inhibition of EGFR (unknown origin)
Aurora kinase A = Aurora kinase A (Homo sapiens, UniProt O14965); assay: Inhibition of Aurora A (unknown origin)
[15] = target: Dual specificity calcium/calmodulin-dependent 3',5'-cyclic nucleotide phosphodiesterase 1B (Homo sapiens, UniProt Q01064); assay: Inhibition of PDE1B catalytic domain (10 to 487 residues) (unknown origin) expressed in Escherichia coli BL21 cells
[16] = target: Fibroblast growth factor receptor 3 (Homo sapiens, UniProt P22607); assay: Inhibition of FGFR3 (unknown origin)
Homo sapiens [17] = organism: Homo sapiens; assay: Selectivity ratio of IC50 for inhibition of PDE1B catalytic domain (10 to 487 residues) (unknown origin) expressed in Escherichia coli BL21 cells to IC50 for inhibition of human PDE10A2 catalytic domain 446 to 789 residues expressed in Escherichia coli BL21 cells
Rattus norvegicus [18] = assay: Anti-hypersensitive activity in Wistar rat model of MCT-induced pulmonary arterial hypertension assessed as effect on wall thickness at 2.5 mg/kg, ip administered daily for 3 weeks; assay type: functional, organism-based
[19] = target: 3',5'-cyclic-AMP phosphodiesterase 4D (Homo sapiens, UniProt Q08499); assay: Inhibition of human PDE4D2 catalytic domain (86 to 413 residues) expressed in Escherichia coli BL21 cells
Homo sapiens [20] = organism: Homo sapiens; assay: Selectivity ratio of IC50 for inhibition of PDE6C (1 to 858 residues) (unknown origin) to IC50 for inhibition of human PDE10A2 catalytic domain 446 to 789 residues expressed in Escherichia coli BL21 cells
[21] = target: cGMP-specific 3',5'-cyclic phosphodiesterase (Homo sapiens, UniProt O76074); assay: Inhibition of PDE5A1 catalytic domain (535 to 860 residues) (unknown origin) expressed in Escherichia coli BL21 cells
Histone deacetylase 1 = Histone deacetylase 1 (Homo sapiens, UniProt Q13547); assay: Inhibition of recombinant human full length C-terminal His/FALG-tagged HDAC1 expressed in Sf9 insect cells using acetylated peptide as susbtrate after 60 mins by fluorescence based assay
[22] = target: cGMP-inhibited 3',5'-cyclic phosphodiesterase 3A (Homo sapiens, UniProt Q14432); assay: Inhibition of PDE3A catalytic domain (679 to 1087 residues) (unknown origin) expressed in Escherichia coli BL21 cells
[23] = target: Dual specificity calcium/calmodulin-dependent 3',5'-cyclic nucleotide phosphodiesterase 1C (Homo sapiens, UniProt Q14123); assay: Inhibition of human N-terminal GST-tagged PDE1C catalytic domain (2 to 634 residues) expressed in baculovirus infected Sf9 cells
Rattus norvegicus [24] = assay: In vivo inhibition of PDE10A in Wistar rat assessed as increase in cGMP accumulation in lungs at 2.5 mg/kg, ip administered daily for 3 weeks by ELISA; assay type: functional, organism-based; how it was run: as §1
Rattus norvegicus [25] = assay: Anti-hypersensitive activity in Wistar rat model of MCT-induced pulmonary arterial hypertension assessed as effect on right ventricular hypertrophy index at 2.5 mg/kg, ip administered daily for 3 weeks; assay type: functional, organism-based

Sequence of Acetylcholinesterase (O42275 whole entry): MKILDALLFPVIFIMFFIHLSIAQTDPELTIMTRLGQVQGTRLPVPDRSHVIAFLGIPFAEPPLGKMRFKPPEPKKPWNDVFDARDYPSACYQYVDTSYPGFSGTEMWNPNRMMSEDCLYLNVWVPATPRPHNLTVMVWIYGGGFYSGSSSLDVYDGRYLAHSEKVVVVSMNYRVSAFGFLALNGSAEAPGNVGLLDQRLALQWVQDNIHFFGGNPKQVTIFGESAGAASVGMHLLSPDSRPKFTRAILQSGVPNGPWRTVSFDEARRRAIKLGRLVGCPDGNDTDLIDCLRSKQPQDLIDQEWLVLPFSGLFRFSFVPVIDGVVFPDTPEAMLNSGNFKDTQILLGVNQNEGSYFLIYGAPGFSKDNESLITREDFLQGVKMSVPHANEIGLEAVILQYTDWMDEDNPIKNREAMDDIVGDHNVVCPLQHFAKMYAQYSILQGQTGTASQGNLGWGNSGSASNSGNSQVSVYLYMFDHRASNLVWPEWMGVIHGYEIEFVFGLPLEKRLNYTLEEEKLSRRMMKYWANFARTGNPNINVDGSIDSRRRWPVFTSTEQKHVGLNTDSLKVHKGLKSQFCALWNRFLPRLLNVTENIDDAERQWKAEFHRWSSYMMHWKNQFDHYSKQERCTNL
Sequence of Estrogen receptor (P03372 whole entry, the tested form may be a part): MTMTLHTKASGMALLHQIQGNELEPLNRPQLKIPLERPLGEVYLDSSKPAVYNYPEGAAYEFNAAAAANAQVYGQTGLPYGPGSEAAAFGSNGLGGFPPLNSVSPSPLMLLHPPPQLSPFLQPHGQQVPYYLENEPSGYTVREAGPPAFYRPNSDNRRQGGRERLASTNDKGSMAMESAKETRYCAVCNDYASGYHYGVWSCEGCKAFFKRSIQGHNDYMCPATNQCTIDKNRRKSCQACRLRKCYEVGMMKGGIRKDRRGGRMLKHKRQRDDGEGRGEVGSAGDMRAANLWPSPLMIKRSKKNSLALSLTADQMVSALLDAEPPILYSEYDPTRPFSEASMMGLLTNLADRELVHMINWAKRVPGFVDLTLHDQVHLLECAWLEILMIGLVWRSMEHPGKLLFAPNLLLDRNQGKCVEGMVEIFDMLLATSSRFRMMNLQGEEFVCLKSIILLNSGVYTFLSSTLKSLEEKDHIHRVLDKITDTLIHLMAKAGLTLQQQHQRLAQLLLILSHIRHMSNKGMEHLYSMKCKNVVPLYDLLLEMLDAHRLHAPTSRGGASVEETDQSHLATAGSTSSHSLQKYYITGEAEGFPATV
Sequence of Cholinesterase (P81908 whole entry): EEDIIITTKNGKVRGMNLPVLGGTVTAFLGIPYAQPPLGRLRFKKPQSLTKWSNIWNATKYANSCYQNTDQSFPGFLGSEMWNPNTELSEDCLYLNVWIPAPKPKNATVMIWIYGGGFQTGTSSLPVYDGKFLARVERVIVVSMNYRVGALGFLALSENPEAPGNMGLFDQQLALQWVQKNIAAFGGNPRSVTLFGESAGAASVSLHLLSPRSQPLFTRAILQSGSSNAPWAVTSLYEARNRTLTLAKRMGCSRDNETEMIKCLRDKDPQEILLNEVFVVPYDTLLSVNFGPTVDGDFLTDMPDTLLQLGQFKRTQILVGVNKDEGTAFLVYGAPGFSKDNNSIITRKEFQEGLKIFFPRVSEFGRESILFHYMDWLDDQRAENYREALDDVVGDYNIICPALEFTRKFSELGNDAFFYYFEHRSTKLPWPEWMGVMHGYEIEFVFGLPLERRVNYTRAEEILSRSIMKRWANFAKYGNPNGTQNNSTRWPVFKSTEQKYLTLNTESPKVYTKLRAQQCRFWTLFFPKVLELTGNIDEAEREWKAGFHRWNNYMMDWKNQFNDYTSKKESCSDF
Sequence of Cone cGMP-specific 3',5'-cyclic phosphodiesterase subunit alpha' (P51160 whole entry, the tested form may be a part): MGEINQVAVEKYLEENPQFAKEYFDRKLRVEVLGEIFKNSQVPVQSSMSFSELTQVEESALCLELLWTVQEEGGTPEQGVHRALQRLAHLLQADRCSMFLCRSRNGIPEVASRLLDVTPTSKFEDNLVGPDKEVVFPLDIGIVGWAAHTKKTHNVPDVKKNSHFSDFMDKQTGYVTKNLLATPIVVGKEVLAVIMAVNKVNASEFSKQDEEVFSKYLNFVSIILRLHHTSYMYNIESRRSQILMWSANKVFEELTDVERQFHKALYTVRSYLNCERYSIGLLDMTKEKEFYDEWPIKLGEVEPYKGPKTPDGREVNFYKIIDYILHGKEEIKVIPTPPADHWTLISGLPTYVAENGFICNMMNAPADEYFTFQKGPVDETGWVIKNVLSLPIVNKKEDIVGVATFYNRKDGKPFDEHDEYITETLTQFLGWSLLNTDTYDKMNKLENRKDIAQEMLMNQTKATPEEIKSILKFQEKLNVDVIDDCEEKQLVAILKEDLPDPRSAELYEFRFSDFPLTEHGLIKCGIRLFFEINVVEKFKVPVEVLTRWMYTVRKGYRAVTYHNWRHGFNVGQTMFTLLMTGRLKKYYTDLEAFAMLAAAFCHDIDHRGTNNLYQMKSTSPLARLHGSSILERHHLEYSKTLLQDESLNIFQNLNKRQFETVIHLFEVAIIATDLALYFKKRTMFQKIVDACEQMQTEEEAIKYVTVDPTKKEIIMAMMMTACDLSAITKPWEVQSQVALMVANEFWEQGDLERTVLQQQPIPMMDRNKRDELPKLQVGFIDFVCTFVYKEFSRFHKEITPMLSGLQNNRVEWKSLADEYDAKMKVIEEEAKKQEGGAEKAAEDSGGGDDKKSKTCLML
Sequence of Epidermal growth factor receptor (P00533 whole entry): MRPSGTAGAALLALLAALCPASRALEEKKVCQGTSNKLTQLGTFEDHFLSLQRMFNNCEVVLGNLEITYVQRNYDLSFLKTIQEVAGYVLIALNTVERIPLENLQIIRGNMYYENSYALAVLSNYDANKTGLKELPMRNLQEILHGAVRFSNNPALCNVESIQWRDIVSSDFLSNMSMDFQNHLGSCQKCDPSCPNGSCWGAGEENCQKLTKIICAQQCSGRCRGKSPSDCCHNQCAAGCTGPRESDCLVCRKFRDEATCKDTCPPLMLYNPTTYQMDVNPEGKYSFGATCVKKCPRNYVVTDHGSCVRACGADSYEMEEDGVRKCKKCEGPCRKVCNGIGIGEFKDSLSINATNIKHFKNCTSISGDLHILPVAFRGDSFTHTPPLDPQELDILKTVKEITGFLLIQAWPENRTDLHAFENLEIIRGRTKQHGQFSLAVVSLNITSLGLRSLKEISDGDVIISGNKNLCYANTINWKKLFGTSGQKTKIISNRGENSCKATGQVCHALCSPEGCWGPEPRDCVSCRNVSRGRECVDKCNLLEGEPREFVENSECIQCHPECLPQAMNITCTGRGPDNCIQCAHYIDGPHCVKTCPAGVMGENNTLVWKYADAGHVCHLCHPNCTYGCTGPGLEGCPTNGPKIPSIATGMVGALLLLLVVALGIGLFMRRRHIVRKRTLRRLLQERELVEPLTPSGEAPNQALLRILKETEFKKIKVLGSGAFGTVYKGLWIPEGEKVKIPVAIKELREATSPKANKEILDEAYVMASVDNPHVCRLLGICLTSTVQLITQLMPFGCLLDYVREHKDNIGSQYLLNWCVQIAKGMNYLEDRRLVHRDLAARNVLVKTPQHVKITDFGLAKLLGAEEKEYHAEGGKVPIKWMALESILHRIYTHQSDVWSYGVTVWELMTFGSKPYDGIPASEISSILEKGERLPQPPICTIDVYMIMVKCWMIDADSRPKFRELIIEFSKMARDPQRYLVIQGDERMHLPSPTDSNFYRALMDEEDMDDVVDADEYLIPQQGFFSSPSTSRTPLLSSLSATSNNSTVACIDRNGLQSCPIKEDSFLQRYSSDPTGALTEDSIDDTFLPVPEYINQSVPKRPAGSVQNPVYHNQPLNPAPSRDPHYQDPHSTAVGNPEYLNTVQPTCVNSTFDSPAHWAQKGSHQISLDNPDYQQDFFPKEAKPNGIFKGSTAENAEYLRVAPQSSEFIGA
Sequence of Aurora kinase A (O14965 whole entry, the tested form may be a part): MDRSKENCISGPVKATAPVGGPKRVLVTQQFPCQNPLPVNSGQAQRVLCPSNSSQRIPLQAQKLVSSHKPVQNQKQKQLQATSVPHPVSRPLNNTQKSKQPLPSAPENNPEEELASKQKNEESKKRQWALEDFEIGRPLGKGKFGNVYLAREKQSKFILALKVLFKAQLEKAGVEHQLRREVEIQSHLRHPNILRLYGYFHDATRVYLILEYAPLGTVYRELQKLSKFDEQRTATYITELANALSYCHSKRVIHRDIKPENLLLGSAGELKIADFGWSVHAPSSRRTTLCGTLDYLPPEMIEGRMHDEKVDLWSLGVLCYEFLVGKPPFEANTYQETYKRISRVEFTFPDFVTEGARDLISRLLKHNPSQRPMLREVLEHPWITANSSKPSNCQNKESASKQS
Sequence of Histone deacetylase 1 (Q13547 whole entry, the tested form may be a part): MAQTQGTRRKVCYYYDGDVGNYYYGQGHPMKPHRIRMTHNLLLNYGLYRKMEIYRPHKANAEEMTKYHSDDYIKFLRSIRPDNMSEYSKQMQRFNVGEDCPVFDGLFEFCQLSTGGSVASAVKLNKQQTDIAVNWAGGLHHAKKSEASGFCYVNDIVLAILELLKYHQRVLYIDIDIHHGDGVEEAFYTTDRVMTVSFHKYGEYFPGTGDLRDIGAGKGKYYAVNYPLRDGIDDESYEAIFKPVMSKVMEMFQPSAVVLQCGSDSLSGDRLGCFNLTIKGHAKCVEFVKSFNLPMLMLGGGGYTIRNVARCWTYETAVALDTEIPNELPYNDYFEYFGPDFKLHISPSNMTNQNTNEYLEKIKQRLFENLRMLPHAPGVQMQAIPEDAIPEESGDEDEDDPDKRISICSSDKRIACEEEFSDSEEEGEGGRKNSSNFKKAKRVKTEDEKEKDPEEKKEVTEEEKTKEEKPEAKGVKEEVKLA

Cc1ccc2c(c1)nc(CCN1C(=O)c3cccc4cccc(c34)C1=O)n2-c1ccncc1
IC50 [1]: 4.7 µM | Activity (Rattus norvegicus [2]): Active | IC50 [3]: > 10 µM | IC50 (Cholinesterase): > 20 µM | IC50 (Acetylcholinesterase): > 20 µM | Vd [4]: 0.51 L/kg | IC50 [5]: > 20 µM | Ratio IC50 (Homo sapiens [6]): > 45000 | IC50 [7]: > 10 µM | IC50 [8]: > 10 µM | Ratio IC50 (Homo sapiens [9]): > 45000 | IC50 (Estrogen receptor): > 20 µM | Ratio IC50 (Homo sapiens [10]): > 45000 | Ratio IC50 (Homo sapiens [11]): > 45000 | IC50 (Aurora kinase B): > 10 µM | Ratio IC50 (Homo sapiens [12]): > 45000 | IC50 [13]: > 10 µM | IC50 [14]: > 10 µM | IC50 (Aurora kinase A): > 10 µM | IC50 [15]: > 20 µM | IC50 [16]: > 10 µM | Ratio IC50 (Homo sapiens [17]): > 45000 | Activity (Rattus norvegicus [18]): Active | IC50 [19]: > 20 µM | Ratio IC50 (Homo sapiens [20]): > 45000 | IC50 [21]: > 20 µM | IC50 (Histone deacetylase 1): > 10 µM | IC50 [22]: > 20 µM | IC50 [23]: > 20 µM | Activity (Rattus norvegicus [24]): Active | Activity (Rattus norvegicus [25]): Active

— ChEMBL document CHEMBL4354796 (J Med Chem, 2019)
